These results are taken from ChEMBL document CHEMBL1132244, “Benzodiazepine receptor ligands. 4. Synthesis and pharmacological evaluation of 3-heteroaryl-8-chloropyrazolo[5,1-c][1,2,4] benzotriazine 5-oxides” (J Med Chem, 1999).

The subject of data set [1] is Mus musculus. The data set can be described thus: Antianxiety activity was measured based on light/dark box thus calculated % time in light of mice at 3 mg/kg dose. It counts as functional. A digest of the protocol:
(§1)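 Male Swiss-Webster mice, 22–26 g, dosed orally with drug or 1% CMC vehicle (10 mL/kg), placed 30 min later in the centre of the lit side of a two-compartment light/dark box (60-W bulb 400 mm above the white floor). Time in the lit side and number of crossings counted over 5 min. Student's t-test.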

Data set [2] concerns Mus musculus. The data set can be described thus: Antianxiety activity was measured based on light/dark box thus calculated no of crosses of mice at 10 mg/kg dose. It counts as functional. The method in brief:
as §1

Data set [3] has as its system Mus musculus. Briefly: Anticonvulsant activity against PTZ induced atacks at 30 mg/kg dose. It is filed as functional.
The test system of data set [4] is Mus musculus. Briefly: (§2) Anticonvulsant activity against MES-induced hindlimb extension at 300 mg/kg dose. It is filed as functional.
Data set [5] concerns the target T1, GABA-A receptor; anion channel (Bos taurus) (UniProt P10063+P08220+P20237+P08219+P10064+P22300). Briefly: Percentage inhibition of [3H]Ro-151788 binding to GABA-A benzodiazepine receptor in bovine brain membrane at 10 uM. It counts as cell membranes. A digest of the protocol: (§3)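 Washed bovine cerebral cortex membranes, with endogenous GABA removed by Triton X-100/37 °C washes, incubated with ~0.2 nM [3H]Ro15-1788 (Kd 0.60 nM) in 50 mM Tris-citrate pH 7.4 for 90 min at 0 °C, then filtered. Nonspecific binding defined with 10 μM diazepam. Screening at 10 μM; Ki from IC50 by Cheng–Prusoff; five determinations, mean ± SEM.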

The target of data set [6] is GABA-A receptor; anion channel. The data set can be described thus: Displacement of [3H]Ro-151788 from GABA-A benzodiazepine receptor of bovine brain membranes. It counts as cell membranes, Bos taurus. The method in brief: as §3
In general terms: In a radioligand displacement assay an active substance lowers the binding of a labelled ligand.

The subject of data set [7] is Mus musculus. The data set can be described thus: Antianxiety activity was measured based on light/dark box thus calculated % time in light of mice at 100 mg/kg dose. It is filed as functional. A digest of the protocol: as §1
In data set [8] the test system is Mus musculus. The data set can be described thus: Anticonvulsant activity against PTZ induced atacks at 300 mg/kg dose. It counts as functional.
Data set [9] deals with Mus musculus. The data set can be described thus: Muscle relaxant effect measured by rotarod test at 30 mg/Kg dose in mice. It counts as functional. The method in brief: (§4)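 Motor coordination on the rota rod in male Swiss-Webster mice (22–26 g) after oral dosing in 1% CMC (10 mL/kg), tested 30 min post-dose. Student's t-test.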
Background: In the rotarod test animals must keep their balance on a rotating rod.

The test system of data set [10] is Mus musculus. Briefly: (§5) Anticonvulsant activity against MES-induced hindlimb extension at 30 mg/kg dose. It counts as functional.
Data set [11] relates to Mus musculus. Briefly: Muscle relaxant effect measured by rotarod test at 300 mg/Kg dose in mice. It counts as functional. A digest of the protocol: as §4
Data set [12] has as its system Mus musculus. The data set can be described thus: Antianxiety activity was measured based on light/dark box thus calculated no of crosses of mice at 100 mg/kg dose. It is filed as functional. A digest of the protocol: as §1
Data set [13] deals with Mus musculus. Briefly: (§6) Anticonvulsant activity against MES-induced hindlimb extension at 100 mg/kg dose. It counts as functional.
Data set [14] relates to Mus musculus. The description is as §5. It is filed as ADME, organism-based. The settings on record: in vivo. Details: dose 30 mg/kg. The method in brief: (§7)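 Male Swiss-Webster mice (22–26 g) received drug in 1% CMC (10 mL/kg) 30 min before maximal electroshock through transcorneal electrodes (40 mA, 50 Hz, 0.2 s). The end point was tonic hindlimb extension, and lethality was also noted. The incidence of non-convulsing mice was analysed by χ² test.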

In data set [15] the test system is Mus musculus. The data set can be described thus: Antianxiety activity was measured based on light/dark box thus calculated % time in light of mice at 30 mg/kg dose. It is filed as functional. The method in brief:
as §1

Data set [16] has as its system Mus musculus. Briefly: Anticonvulsant activity against PTZ induced atacks at 100 mg/kg dose. It counts as functional.
In data set [17] the test system is Mus musculus. Briefly: Muscle relaxant effect measured by rotarod test at 100 mg/Kg dose in mice. It is filed as functional. The method in brief: as §4
Data set [18] relates to Mus musculus. The data set can be described thus: Antianxiety activity was measured based on light/dark box thus calculated % time in light of mice at 10 mg/kg dose. It counts as functional. A digest of the protocol: as §1
For data set [19], the target named is T1, GABA-A receptor; anion channel (Bos taurus). Briefly: The GABA ratio (GR) = IC50 compound + 10 uM GABA, performed in five independent experiments was calculated for the compound. It counts as protein-complex assay. A digest of the protocol: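 [3H]Ro15-1788 displacement from GABA-depleted bovine cortex membranes (0.2 nM ligand, 90 min, 0 °C, Tris-citrate pH 7.4). IC50 measured without and with 10 μM GABA and the ratio taken; five independent experiments.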

Data set [20] has as its system Mus musculus. Described as §2. It counts as ADME, organism-based. Details: dose 300 mg/kg. Conditions: in vivo. The method in brief: as §7
In data set [21] the test system is Mus musculus. The data set is described as §6. The settings on record: in vivo. Details: dose 100 mg/kg. It is filed as organism-based. The method in brief: as §7
Data set [22] concerns Mus musculus. The data set can be described thus: Antianxiety activity was measured based on light/dark box thus calculated no of crosses of mice at 30 mg/kg dose. It counts as functional. The method in brief:
as §1

The subject of data set [23] is Mus musculus. The data set can be described thus: Antianxiety activity was measured based on light/dark box thus calculated no of crosses of mice at 3 mg/kg dose. It counts as functional. The method in brief:
as §1

A word on the inhibition: it is the percentage by which the read-out fell short of the control. High values mean a strong effect, low ones a weak effect. The Ki is a measure of affinity in units of concentration, obtained from inhibition or displacement. A higher Ki goes with a looser hold on the target. With `[O-][n+]1nc2c(-c3cccs3)cnn2c2cc(Cl)ccc21`, the Time in flight is reported as 88.9% with Mus musculus [1], 114.5% in the data set on Mus musculus [7], 11.5% with Mus musculus [15] and 122.2% in the data set with Mus musculus [18]. The No. of crosses in the data set on Mus musculus [2] is given as 20; in the data set with Mus musculus [12] it was 18.4; with Mus musculus [22], 17.6; with Mus musculus [23], 15. Moreover, the Atttacks was 10% with Mus musculus [3], 12.5% with Mus musculus [8] and 16.6% in the data set on Mus musculus [16]. For the same molecule, the Extension with Mus musculus [4], in the data set with Mus musculus [10] and with Mus musculus [13] was 0% throughout. Also, the inhibition in [5] is 82%. This molecule returned an inhibitory constant (Ki) in [6] of 10.3 nM. Moreover, the No. of falls in the data set with Mus musculus [9] came to 0; in the data set with Mus musculus [11], 0.2; in the data set on Mus musculus [17] it was 0.08. The Lethality was 18.2% with Mus musculus [14], 8.3% in the data set with Mus musculus [20] and 20% in the data set with Mus musculus [21]. The GR in data set [19] is 1.54.
